According to ChEMBL document CHEMBL2176874, “1-(sulfonyl)-5-(arylsulfonyl)indoline as activators of the tumor cell specific M2 isoform of pyruvate kinase” (Bioorg Med Chem Lett, 2012):
Calls of active or inactive are those of the source. No cut-off for these calls is given here.

How the values were obtained:
[1] = biological target: Pyruvate kinase PKM (Homo sapiens) (UniProt P14618); experiment: Activation of human pyruvate kinase M2 using phosphoenolpyruvate as substrate by kinaseGlo assay relative to control
Chain of Pyruvate kinase PKM (Homo sapiens) (P14618 2-531 limits assumed): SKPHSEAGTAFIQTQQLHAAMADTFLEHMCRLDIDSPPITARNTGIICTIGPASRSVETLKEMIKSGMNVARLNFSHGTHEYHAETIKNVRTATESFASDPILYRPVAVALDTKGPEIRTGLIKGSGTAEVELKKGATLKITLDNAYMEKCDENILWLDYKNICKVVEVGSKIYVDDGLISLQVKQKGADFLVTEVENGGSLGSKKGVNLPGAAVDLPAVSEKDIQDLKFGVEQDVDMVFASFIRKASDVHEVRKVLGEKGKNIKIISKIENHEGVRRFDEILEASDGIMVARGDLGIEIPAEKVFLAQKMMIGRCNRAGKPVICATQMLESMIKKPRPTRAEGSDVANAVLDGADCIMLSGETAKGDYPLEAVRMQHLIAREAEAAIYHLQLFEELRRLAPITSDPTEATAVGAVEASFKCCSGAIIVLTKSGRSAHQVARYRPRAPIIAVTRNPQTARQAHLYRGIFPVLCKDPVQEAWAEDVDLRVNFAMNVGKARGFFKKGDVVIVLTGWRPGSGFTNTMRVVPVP
Procedure, shortened: (§1)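 Cell-free enzymatic pyruvate kinase activity assay. Maximal activation is expressed as the percentage rise in enzyme activity above basal level, with 0% set as enzyme activity without compound.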

[2] = biological target: Pyruvate kinase PKM (Homo sapiens) (UniProt P14618); experiment: Activation of human pyruvate kinase M2 using phosphoenolpyruvate as substrate assessed as concentration required for 50% activation by kinaseGlo assay
[3] = Serum protein binding in human at 1 uM after 5 hrs by LC-MS/MS analysis; type: ADME, cell-free; conditions: read-out: PB (converted)
hERG (KCNH2) = hERG (KCNH2) (Homo sapiens, UniProt Q12809); experiment: Inhibition of human ERG expressed in CHO cells at 1 uM measured up to 3 mins by whole cell patch clamp assay; type: cell-based; conditions: CHO cells expressing human ERG
Chain of hERG (KCNH2) (Q12809 whole entry): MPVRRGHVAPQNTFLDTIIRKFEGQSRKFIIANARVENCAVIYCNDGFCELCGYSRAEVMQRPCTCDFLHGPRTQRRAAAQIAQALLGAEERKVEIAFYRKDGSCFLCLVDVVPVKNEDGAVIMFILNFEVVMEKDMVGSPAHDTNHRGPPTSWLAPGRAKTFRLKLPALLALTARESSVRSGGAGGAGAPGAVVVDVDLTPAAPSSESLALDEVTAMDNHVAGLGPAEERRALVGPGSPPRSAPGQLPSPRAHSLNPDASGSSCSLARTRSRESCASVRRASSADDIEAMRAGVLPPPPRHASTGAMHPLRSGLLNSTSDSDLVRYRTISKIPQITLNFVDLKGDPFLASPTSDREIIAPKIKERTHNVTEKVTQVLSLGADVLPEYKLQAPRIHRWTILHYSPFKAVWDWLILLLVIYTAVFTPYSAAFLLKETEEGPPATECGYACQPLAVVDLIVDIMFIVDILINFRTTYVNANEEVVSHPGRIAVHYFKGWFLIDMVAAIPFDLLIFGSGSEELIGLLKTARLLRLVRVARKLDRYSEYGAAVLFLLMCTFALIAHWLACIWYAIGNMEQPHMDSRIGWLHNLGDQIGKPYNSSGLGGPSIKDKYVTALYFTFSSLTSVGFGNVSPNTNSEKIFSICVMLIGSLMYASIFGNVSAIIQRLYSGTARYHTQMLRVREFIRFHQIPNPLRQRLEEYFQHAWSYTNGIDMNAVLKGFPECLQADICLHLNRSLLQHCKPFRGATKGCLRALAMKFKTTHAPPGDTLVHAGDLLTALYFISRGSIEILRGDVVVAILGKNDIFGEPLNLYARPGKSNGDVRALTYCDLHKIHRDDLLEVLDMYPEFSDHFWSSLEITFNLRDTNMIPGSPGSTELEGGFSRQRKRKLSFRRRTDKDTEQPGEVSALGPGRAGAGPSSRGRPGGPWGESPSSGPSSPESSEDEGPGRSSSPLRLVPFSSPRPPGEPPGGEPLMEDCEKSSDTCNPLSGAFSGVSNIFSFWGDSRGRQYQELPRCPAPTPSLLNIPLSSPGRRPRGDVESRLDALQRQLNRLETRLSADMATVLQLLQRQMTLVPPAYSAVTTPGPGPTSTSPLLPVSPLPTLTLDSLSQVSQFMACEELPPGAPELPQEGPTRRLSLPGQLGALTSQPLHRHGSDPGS

[4] = Efflux ratio of apparent permeability from basal to apical to apical to basal side of human Caco2 cells at 10 uM after 90 mins by LC-MS/MS analysis; conditions: Caco-2
[5] = Apparent permeability from basal to apical side of human Caco2 cells at 10 uM after 90 mins by LC-MS/MS analysis; conditions: Caco-2
[6] = Apparent permeability from apical to basal side of human Caco2 cells at 10 uM after 90 mins by LC-MS/MS analysis; conditions: Caco-2
[7] = Half life in human liver microsomes at 1 uM by LC-MS/MS analysis
[8] = biological target: Pyruvate kinase PKLR (Homo sapiens) (UniProt P30613); experiment: Activation of human pyruvate kinase R using phosphoenolpyruvate as substrate by kinaseGlo assay relative to control; procedure, shortened: as §1
Chain of Pyruvate kinase PKLR (Homo sapiens) (P30613 whole entry, looked up): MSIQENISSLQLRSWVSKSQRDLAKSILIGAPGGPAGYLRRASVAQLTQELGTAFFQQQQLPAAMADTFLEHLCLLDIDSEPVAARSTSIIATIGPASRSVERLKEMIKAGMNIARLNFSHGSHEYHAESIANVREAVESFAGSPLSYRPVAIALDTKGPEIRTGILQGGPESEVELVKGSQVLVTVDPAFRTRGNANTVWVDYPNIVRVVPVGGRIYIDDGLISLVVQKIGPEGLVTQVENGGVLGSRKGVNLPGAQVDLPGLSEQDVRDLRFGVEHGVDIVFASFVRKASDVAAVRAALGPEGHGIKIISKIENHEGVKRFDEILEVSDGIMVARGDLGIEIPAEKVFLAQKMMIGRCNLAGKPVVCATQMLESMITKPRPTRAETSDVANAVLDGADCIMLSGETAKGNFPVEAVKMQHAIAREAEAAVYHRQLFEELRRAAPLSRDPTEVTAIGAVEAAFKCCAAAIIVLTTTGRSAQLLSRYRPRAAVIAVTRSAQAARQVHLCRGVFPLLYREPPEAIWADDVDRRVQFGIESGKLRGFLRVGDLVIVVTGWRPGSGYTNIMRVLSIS

[9] = biological target: Pyruvate kinase PKLR (Homo sapiens) (UniProt P30613); experiment: Activation of human pyruvate kinase R using phosphoenolpyruvate as substrate assessed as concentration required for 50% activation by kinaseGlo assay
[10] = biological target: Pyruvate kinase PKLR (Homo sapiens) (UniProt P30613); experiment: Activation of human pyruvate kinase L using phosphoenolpyruvate as substrate by kinaseGlo assay relative to control; procedure, shortened: as §1
[11] = biological target: Pyruvate kinase PKLR (Homo sapiens) (UniProt P30613); experiment: Activation of human pyruvate kinase L using phosphoenolpyruvate as substrate assessed as concentration required for 50% activation by kinaseGlo assay
[12] = biological target: Pyruvate kinase PKM (Homo sapiens) (UniProt P14618); experiment: Activation of human pyruvate kinase M1 using phosphoenolpyruvate as substrate by kinaseGlo assay relative to control; procedure, shortened: as §1
[13] = biological target: Pyruvate kinase PKM (Homo sapiens) (UniProt P14618); experiment: Activation of human pyruvate kinase M1 using phosphoenolpyruvate as substrate by kinaseGlo assay

Row | SMILES | max activation [1] | Activity [2] | further results
1 | CS(=O)(=O)N1CCCc2cc(S(=O)(=O)c3ccc4c(c3)OCCO4)ccc21 | 152% | 2.3 µM | 
2 | CC1Cc2cc(NS(=O)(=O)c3ccc4c(c3)OCCO4)ccc2N1S(C)(=O)=O (racemic) | 32.5% | > 100 µM | 
3 | CC1Cc2cc(C(=O)c3ccc4c(c3)OCCO4)ccc2N1S(C)(=O)=O (racemic) |  | inactive | 
4 | O=S(=O)(c1ccc2c(c1)CCN2S(=O)(=O)c1cccc(F)c1)c1ccc2c(c1)OCCO2 | 87% | 0.03 µM | 
5 | CCN(c1ccc(S(=O)(=O)c2ccc3c(c2)OCCO3)c(C)c1)S(C)(=O)=O | 160% | 2.7 µM | 
6 | CC(C)N(c1ccc(S(=O)(=O)c2ccc3c(c2)OCCO3)cc1)S(C)(=O)=O | 194% | 2.8 µM | 
7 | CS(=O)(=O)N1CCCc2cc(C(=O)CSc3ccc4c(c3)OCCO4)ccc21 | 107% | 1.3 µM | 
8 | CCS(=O)(=O)N1CCc2cc(C(=O)CSc3ccc4c(c3)OCCCO4)ccc21 | 149% | 0.51 µM | half-life at 1 µM ([7]; liver microsomes): 1.4 min
9 | CC(C)CS(=O)(=O)N1Cc2ccc(S(=O)(=O)c3ccc4c(c3)OCCO4)cc2C1 | 91.5% | 0.189 µM | 
10 | CCS(=O)(=O)N1CCc2cc(C(=O)CSc3ccc(F)cc3F)ccc21 | 171% | 4.1 µM | 
11 | O=S(=O)(c1ccc2c(c1)CN(S(=O)(=O)c1ccccc1)C2)c1ccc2c(c1)OCCO2 | 140% | 0.061 µM | 
12 | CC1Cc2cc(S(=O)(=O)c3ccc4c(c3)OCCO4)ccc2N1S(=O)(=O)Cc1ccccc1 (racemic) | 111% | 1.6 µM | 
13 | CS(=O)(=O)N1CCc2cc(S(=O)(=O)c3ccc4c(c3)OCCO4)ccc21 | 106% | 0.045 µM | fraction unbound at 5 h, 1 µM [3]: 0.059; inhibition at 0.05 h, 1 µM (hERG (KCNH2)): 9%; max activation [8]: 34%; Activity [9]: > 100 µM; max activation [10]: 33%; Activity [11]: > 100 µM; max activation [12]: inactive; Activity [13]: inactive; efflux ratio at 1.5 h, 10 µM [4]: 1.14; Papp B→A at 1.5 h, 10 µM [5]: 43 ×10⁻⁶ cm/s; Papp A→B at 1.5 h, 10 µM [6]: 37.5 ×10⁻⁶ cm/s; half-life at 1 µM ([7]; microsomes): 26 min
14 | CCS(=O)(=O)N1CCc2cc(C(=O)CSc3cccc(OC)c3)ccc21 | 110% | 2.4 µM | 
15 | CS(=O)(=O)N1CCc2c1cc(F)c(S(=O)(=O)c1ccc3c(c1)OCCO3)c2F | 78% | 0.079 µM | 
16 | CCS(=O)(=O)N1CCc2cc(S(=O)(=O)c3ccc4c(c3)OCCO4)ccc21 | 89% | 0.027 µM | 
17 | Cc1cn(S(C)(=O)=O)c2ccc(S(=O)(=O)c3ccc4c(c3)OCCO4)cc12 | 154% | 2.72 µM | 

Now from value to compound, other results behind:

Row | max activation [1] | Activity [2] | SMILES | further results
18 | 125% | 0.017 µM | CS(=O)(=O)N1Cc2ccc(S(=O)(=O)c3ccc4c(c3)OCCO4)cc2C1 | fraction unbound at 5 h, 1 µM [3]: 0.091; inhibition at 0.05 h, 1 µM (hERG (KCNH2)): 7.3%; efflux ratio at 1.5 h, 10 µM [4]: 1.06; Papp B→A at 1.5 h, 10 µM [5]: 32.4 ×10⁻⁶ cm/s; Papp A→B at 1.5 h, 10 µM [6]: 30.4 ×10⁻⁶ cm/s; half-life at 1 µM ([7]; liver microsomes): > 45 min
19 | 148% | 2 µM | CC1Cc2cc(S(=O)(=O)c3ccc4c(c3)OCCO4)ccc2N1S(C)(=O)=O (racemic) | fraction unbound at 5 h, 1 µM [3]: 0.075; efflux ratio at 1.5 h, 10 µM [4]: 0.59; Papp B→A at 1.5 h, 10 µM [5]: 12.1 ×10⁻⁶ cm/s; Papp A→B at 1.5 h, 10 µM [6]: 20.4 ×10⁻⁶ cm/s; half-life at 1 µM ([7]; liver microsomes): 31.5 min
20 | 25.5% | 51 µM | CC1Cc2cc(S(=O)(=O)Nc3ccc4c(c3)OCCO4)ccc2N1S(C)(=O)=O (racemic) | 
21 | 119% | 0.8 µM | COc1cccc(S(=O)(=O)N2c3ccc(S(=O)(=O)c4ccc5c(c4)OCCO5)cc3CC2C)c1 (racemic) | 
22 | 164% | 0.55 µM | CC1Cc2cc(C(=O)CSc3ccc4c(c3)OCCO4)ccc2N1S(C)(=O)=O (racemic) | half-life at 1 µM ([7]; liver microsomes): 3.4 min
23 | 98% | 0.023 µM | CS(=O)(=O)n1ccc2cc(S(=O)(=O)c3ccc4c(c3)OCCO4)ccc21 | 
24 | 168% | 0.5 µM | CC1Cc2cc(S(=O)(=O)c3ccc4c(c3)OCCO4)ccc2N1S(=O)(=O)c1c(F)cccc1F (racemic) | 
25 | 35% | 0.02 µM | CCS(=O)(=O)N1Cc2ccc(S(=O)(=O)c3ccc4c(c3)OCCO4)cc2C1 | 
26 | 148% | 0.08 µM | O=P(O)(O)OC[C@H]1O[C@@](O)(COP(=O)(O)O)[C@@H](O)[C@@H]1O | 
27 | 140% | 2.5 µM | CS(=O)(=O)Nc1ccc(C(=O)CSc2ccc3c(c2)OCCO3)cc1 | half-life at 1 µM ([7]; microsomes): 3.3 min
28 | 122% | 0.093 µM | O=S(=O)(c1ccc2c(c1)CCN2S(=O)(=O)c1ccccc1)c1ccc2c(c1)OCCO2 | 
29 | 105% | 0.017 µM | O=S(=O)(c1ccc2c(c1)CCN2S(=O)(=O)C1CC1)c1ccc2c(c1)OCCO2 | 
30 | 134% | 0.6 µM | CC1Cc2cc(S(=O)(=O)c3ccc4c(c3)OCCO4)ccc2N1S(=O)(=O)c1ccccc1 (racemic) | 
31 | 100% | 41 µM | CCN(c1ccc(S(=O)(=O)c2ccc3c(c2)OCCO3)cc1)S(C)(=O)=O | 
32 | 159% | 0.6 µM | CC1Cc2cc(S(=O)(=O)c3ccc4c(c3)OCCO4)ccc2N1S(=O)(=O)c1ccc(F)cc1 (racemic) | 
